# Measured values: ChEMBL document CHEMBL2321660, “Synthesis, characterization, and photoinduced antibacterial activity of porphyrin-type photosensitizers conjugated to the antimicrobial peptide apidaecin 1b” (J Med Chem, 2013)
# Activity calls are given as the source filed them. The rule behind the calls is not given here. Residues, ends and D or L forms follow the SMILES beside them. *: point of attachment. Benzoyl(4-TriPhPorphyrinyl) = O=C(c1ccc(-c2c3nc(c(-c4ccccc4)c4ccc([nH]4)c(-c4ccccc4)c4nc(c(-c5ccccc5)c5ccc2[nH]5)C=C4)C=C3)cc1)*
# Tests used:
# Escherichia coli [1] = test: Antibacterial activity against Escherichia coli ATCC 25922 assessed as cell death after 60 mins in dark followed by blue light illumination; format: functional, organism-based
# Method in brief: (§1)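 Dark incubation with PS at rt, then illumination either directly or after three PBS washes (10000g, 5 min). Survival by 10-fold serial dilution, duplicate plating on BHI agar, overnight colony count at 37 °C; dark, light-only and peptide-only controls.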
# Staphylococcus aureus [2] = test: Antibacterial activity against methicillin-resistant Staphylococcus aureus ATCC BAA-44 assessed as log reduction in cell survival at 0.5 uM incubated for 60 mins in dark followed by blue light illumination; format: functional
# Method in brief: (§2)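 Stationary-phase bacteria grown overnight in BHI at 37 °C, washed twice and resuspended in PBS pH 7.3 at ~2 × 10⁷ cells/mL. Dark incubation with PS at rt, unbound PS left in. Blue light (390−460 nm) at 15.2 mW/cm², 13.5 J/cm². Survivors counted as cfu from serial 10-fold dilutions plated in duplicate on BHI agar, 37 °C overnight. Dark, light-only and untreated controls.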
# Staphylococcus aureus [3] = test: Antibacterial activity against methicillin-resistant Staphylococcus aureus ATCC BAA-44 assessed as cell death at 0.5 uM incubated for 15 to 120 mins in dark followed by blue light illumination post compound washout; format: functional, organism-based
# Method in brief: (§3)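 Overnight BHI-grown stationary-phase bacteria in PBS pH 7.3 at ~2 × 10⁷ cells/mL, dark-incubated with PS at rt. Then centrifuged at 10000g for 5 min and washed three times in PBS before blue light (390−460 nm, 15.2 mW/cm², 13.5 J/cm²). Survival measured as cfu from serial dilutions plated in duplicate on BHI agar.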
# Escherichia coli [4] = test: Antibacterial activity against Escherichia coli ATCC 25922 assessed as cell death at 10 uM incubated for 15 to 120 mins in dark followed by blue light illumination post compound washout; format: functional, organism-based; method in brief: as §1
# Escherichia coli [5] = test: Drug uptake in Escherichia coli ATCC 25922 at 5 uM incubated for 60 mins in dark followed by flow cytometry; format: ADME, organism-based; conditions: in vivo, 1 h
# Method in brief: (§4)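 Bacterial suspensions treated as for photoinactivation (5 μM, 60 min dark incubation at rt, either unwashed or washed three times with PBS) and then analysed for cell-associated red fluorescence by flow cytometry instead of being illuminated.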
# Staphylococcus aureus [6] = test: Drug uptake in methicillin-resistant Staphylococcus aureus ATCC BAA-44 at 1.5 uM incubated for 60 mins in dark followed by flow cytometry; format: ADME, organism-based; conditions: in vivo, 1 h
# Method in brief: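 Cells treated as for photoinactivation: 60 min dark incubation with PS, unwashed or after three PBS washings. Analysed by flow cytometry for cell-associated red fluorescence instead of being illuminated.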
# Staphylococcus aureus [7] = test: Antibacterial activity against methicillin-resistant Staphylococcus aureus ATCC BAA-44 assessed as cell death at 0.5 uM incubated for 15 to 120 mins in dark followed by blue light illumination; format: functional, organism-based; method in brief: as §2
# Escherichia coli [8] = test: Antibacterial activity against Escherichia coli ATCC 25922 assessed as cell death at 10 uM incubated for 15 to 120 mins in dark followed by blue light illumination; format: functional, organism-based; method in brief: as §1
# Escherichia coli [9] = test: Antibacterial activity against Escherichia coli ATCC 25922 assessed as cell death at 1.5 to 15 uM incubated for 60 mins in dark followed by blue light illumination post compound washout; format: functional, organism-based; method in brief: as §1
# Staphylococcus aureus [10] = test: Antibacterial activity against methicillin-resistant Staphylococcus aureus ATCC BAA-44 assessed as cell death at 0.5 uM incubated for 60 mins in dark followed by blue light illumination post compound washout; format: functional, organism-based; method in brief: as §3
# Escherichia coli [11] = test: Antibacterial activity against Escherichia coli ATCC 25922 assessed as cell death at 15 uM incubated for 60 mins in dark followed by blue light illumination relative to control; format: functional; method in brief: as §2
# Escherichia coli [12] = test: Antibacterial activity against Escherichia coli ATCC 25922 assessed as cell death at 10 uM incubated for 60 mins in dark followed by blue light illumination post compound washout; format: functional, organism-based; method in brief: as §1
# Escherichia coli [13] = test: Antibacterial activity against Escherichia coli ATCC 25922 assessed as cell death at 5 to 10 uM incubated for 60 mins in dark followed by blue light illumination; format: functional, organism-based; method in brief: as §2
# Escherichia coli [14] = test: Antibacterial activity against Escherichia coli ATCC 25922 assessed as log reduction at 10 uM incubated for 60 mins in dark followed by blue light illumination post compound washout relative to control; format: functional, organism-based; method in brief: as §3
# Escherichia coli [15] = test: Antibacterial activity against Escherichia coli ATCC 25922 assessed as cell death at 5 uM incubated for 15 to 120 mins in dark followed by blue light illumination post compound washout; format: functional, organism-based; method in brief: as §3
# Escherichia coli [16] = test: Antibacterial activity against Escherichia coli ATCC 25922 assessed as cell death at 5 uM incubated for 15 to 120 mins in dark followed by blue light illumination; format: functional, organism-based; method in brief: as §2
# Staphylococcus aureus [17] = test: Antibacterial activity against methicillin-resistant Staphylococcus aureus ATCC BAA-44 assessed as cell death at 50 to 500 nM incubated for 60 mins in dark followed by blue light illumination; format: functional, organism-based; method in brief: as §2
# Staphylococcus aureus [18] = test: Antibacterial activity against methicillin-resistant Staphylococcus aureus ATCC BAA-44 assessed as cell death at 0.5 uM incubated for 60 mins in dark followed by blue light illumination; format: functional, organism-based; method in brief: as §2
# Staphylococcus aureus [19] = test: Antibacterial activity against methicillin-resistant Staphylococcus aureus ATCC BAA-44 assessed as cell death at 50 to 500 nM incubated for 60 mins in dark followed by blue light illumination post compound washout; format: functional, organism-based; method in brief: as §3
# Staphylococcus aureus [20] = test: Antibacterial activity against methicillin-resistant Staphylococcus aureus ATCC BAA-44 assessed as cell death at 10 nM incubated for 15 to 120 mins in dark followed by blue light illumination post compound washout; format: functional, organism-based; method in brief: as §3
# Staphylococcus aureus [21] = test: Antibacterial activity against methicillin-resistant Staphylococcus aureus ATCC BAA-44 assessed as cell death at 10 nM incubated for 15 to 120 mins in dark followed by blue light illumination; format: functional, organism-based; method in brief: as §2
# Escherichia coli [22] = test: Drug uptake in Escherichia coli ATCC 25922 at 5 uM incubated for 60 mins in dark followed by flow cytometry post compound washout; format: ADME, organism-based; conditions: in vivo, 1 h; method in brief: as §4
# Staphylococcus aureus [23] = test: Antibacterial activity against methicillin-resistant Staphylococcus aureus ATCC BAA-44 assessed as cell death at 1.5 to 15 uM incubated for 60 mins in dark followed by red light illumination; format: functional, organism-based
# Method in brief: (§5)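 Cells incubated with PS in the dark at rt in PBS pH 7.3 (~2 × 10⁷ cells/mL), unbound PS not removed. Red light (600−750 nm) delivered from above at 40 mW/cm², total 36 J/cm². Viability read as cfu after 10-fold serial dilution, duplicate plating on BHI agar, overnight at 37 °C.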
# Staphylococcus aureus [24] = test: Antibacterial activity against methicillin-resistant Staphylococcus aureus ATCC BAA-44 assessed as cell death at 10 uM incubated for 15 to 120 mins in dark followed by red light illumination post compound washout; format: functional, organism-based
# Method in brief: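 After dark incubation with PS in PBS at rt, cells pelleted at 10000g for 5 min and washed three times with PBS. Red light (600−750 nm, 40 mW/cm², 36 J/cm²). Surviving cfu counted on BHI agar plated in duplicate.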
# Staphylococcus aureus [25] = test: Antibacterial activity against methicillin-resistant Staphylococcus aureus ATCC BAA-44 assessed as cell death at 10 uM incubated for 15 to 120 mins in dark followed by red light illumination; format: functional, organism-based; method in brief: as §5
# Escherichia coli [26] = test: Antibacterial activity against Escherichia coli ATCC 25922 assessed as cell death after 60 mins in dark followed by red light illumination; format: functional, organism-based; method in brief: as §1
Compound,Activity (Escherichia coli [1]),FC (Staphylococcus aureus [2]),Activity (Staphylococcus aureus [3]),Activity (Escherichia coli [4]),Drug uptake (Escherichia coli [5]),Drug uptake (Staphylococcus aureus [6]),Activity (Staphylococcus aureus [7]),Activity (Escherichia coli [8]),Activity (Escherichia coli [9]),Activity (Staphylococcus aureus [10]),fold change (FC) (Escherichia coli [11]),Activity (Staphylococcus aureus [17]),Activity (Staphylococcus aureus [18]),Activity (Staphylococcus aureus [19]),other results
CC(C)C[C@H](NC(=O)[C@H](CCCNC(=N)N)NC(=O)[C@@H]1CCCN1C(=O)[C@H](Cc1cnc[nH]1)NC(=O)[C@@H]1CCCN1C(=O)[C@@H]1CCCN1C(=O)[C@H](CCCNC(=N)N)NC(=O)[C@@H]1CCCN1C(=O)CNC(=O)c1ccc(-c2c3nc(c(-c4ccccc4)c4ccc([nH]4)c(-c4ccccc4)c4nc(c(-c5ccccc5)c5ccc2[nH]5)C=C4)C=C3)cc1)C(=O)O ({Benzoyl(4-TriPhPorphyrinyl)}-GPRPPHPRL-OH),Dose-dependent effect,3,Active,Active,Active,Active,Active,Active,Active,Active,4,–,–,–,–
CC[C@H](C)[C@H](NC(=O)[C@H](Cc1ccc(O)cc1)NC(=O)[C@@H](NC(=O)[C@@H]1CCCN1C(=O)[C@H](CCCNC(=N)N)NC(=O)[C@H](CC(N)=O)NC(=O)[C@H](CC(N)=O)NC(=O)CNC(=O)c1ccc(-c2c3nc(c(-c4ccccc4)c4ccc([nH]4)c(-c4ccccc4)c4nc(c(-c5ccccc5)c5ccc2[nH]5)C=C4)C=C3)cc1)C(C)C)C(=O)N1CCC[C@H]1C(=O)N[C@@H](CCC(N)=O)C(=O)N1CCC[C@H]1C(=O)N[C@@H](CCCNC(=N)N)C(=O)N1CCC[C@H]1C(=O)N1CCC[C@H]1C(=O)N[C@@H](Cc1cnc[nH]1)C(=O)N1CCC[C@H]1C(=O)N[C@@H](CCCNC(=N)N)C(=O)N[C@@H](CC(C)C)C(=O)O ({Benzoyl(4-TriPhPorphyrinyl)}-GNNRPVYIPQPRPPHPRL-OH),Dose-dependent effect,3,Active,Active,Active,Active,Active,Active,Active,Active,4,–,–,–,Activity (Escherichia coli [12]): Active
C[n+]1ccc(-c2c3nc(c(-c4cc[n+](C)cc4)c4ccc([nH]4)c(-c4ccc(C(=O)O)cc4)c4ccc([nH]4)c(-c4cc[n+](C)cc4)c4nc2C=C4)C=C3)cc1,Dose-dependent effect,–,Active,–,Not Active,Not Active,Active,–,Active,–,–,Active,Active,inactive,Activity (Escherichia coli [13]): Active; Activity (Escherichia coli [14]): inactive; Activity (Escherichia coli [15]): Active; Activity (Escherichia coli [16]): Active
O=C(O)c1ccc(-c2c3nc(c(-c4ccccc4)c4ccc([nH]4)c(-c4ccccc4)c4nc(c(-c5ccccc5)c5ccc2[nH]5)C=C4)C=C3)cc1,inactive,–,–,–,Not Active,Active,–,–,–,–,–,Active,Active,Active,Activity (Staphylococcus aureus [20]): Active; Activity (Staphylococcus aureus [21]): Active; Drug uptake (Escherichia coli [22]): Not Active
COC(=O)CCCC(=O)Nc1cc2[nH]c(cc2-c2ccccc2)c2nc(ccc3[nH]c(cc3-c3ccccc3)c3nc1C(c1ccccc1)=C3)C(c1ccccc1)=C2,–,–,–,–,–,–,–,–,–,–,–,–,–,–,Activity (Staphylococcus aureus [23]): Active; Activity (Staphylococcus aureus [24]): Active; Activity (Staphylococcus aureus [25]): Active; Activity (Escherichia coli [26]): inactive
